Experimental data: PMC6982536 (Nature chemical biology, 2019)

What was measured:
[1] = molecular target: FKBP/FRB^T2098L (Homo sapiens, UniProt P42345+P62942, T2098L); assay type: cell-based; conditions: high ligand concentration, Fig. 3a conditions 11 and 12
[2] = system: NarX/NarL; assay type: cell-based
Procedure, shortened: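 HEK293 (37 °C, 5% CO2, DMEM) seeded at 50 000 cells/well 24 h before Lipofectamine 2000 transfection with 400 ng DNA, including NarL and a NarL-inducible Cerulean reporter. After 4 h, medium was replaced with fresh medium ± ligand. At 48 h, cells were Accutase-detached for flow cytometry. Total intensity (mean Cerulean of reporter-positive cells × positive fraction) was normalised to mCherry transfection-control total intensity.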

[3] = system: FKBP/FRB; conditions: read-out: EC50 (published value); cited from earlier work
[4] = system: CMV promoter; test: iRFP expression from the CMV promoter in HEK cells with ligand; assay type: cell-based; conditions: 1µM of procaterol or 2 µM of epinephrine vs DMEM
Procedure, shortened: (§1)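 HEK293 cultured at 37 °C, 5% CO2 in DMEM were seeded at 50 000 cells/well 24 h before transfection. Transfection used 400 ng reporter-containing DNA with Lipofectamine 2000 (3.75 µl per 1 µg DNA). Four hours later, medium was swapped for fresh medium with or without ligand.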

[5] = system: EF1α promoter; test: iRFP expression from the EF1α promoter in HEK cells with ligand; assay type: cell-based; conditions: 1µM of procaterol or 2 µM of epinephrine vs DMEM
Procedure, shortened: as §1

[6] = molecular target: β2AR^∆C::V2R^∆N::H^mut / β-arrestin::N^mut (Homo sapiens, UniProt P07550); test: GPCR/β-arrestin interaction rewired via TCS; assay type: cell-based

FKBP/FRB^T2098L, sequence (P62942 whole entry): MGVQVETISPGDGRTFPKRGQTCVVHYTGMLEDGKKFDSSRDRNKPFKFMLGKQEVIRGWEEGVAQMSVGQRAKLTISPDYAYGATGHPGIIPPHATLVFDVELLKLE
FKBP/FRB^T2098L, sequence (P42345 2012-2144 T2098L limits assumed): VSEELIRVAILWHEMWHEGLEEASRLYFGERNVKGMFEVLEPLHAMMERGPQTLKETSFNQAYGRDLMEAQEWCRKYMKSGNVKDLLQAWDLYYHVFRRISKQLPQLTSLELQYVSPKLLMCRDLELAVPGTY

CO[C@H]1[C@@H](O)[C@H](C)C[C@H](C)/C=C/C=C/C=C(\C)[C@@H](c2c[nH]c3c(C)cccc23)C[C@@H]2CC[C@@H](C)[C@@](O)(O2)C(=O)C(=O)N2CCCC[C@H]2C(=O)O[C@H]([C@H](C)C[C@@H]2CC[C@@H](O)[C@H](OC)C2)C[C@H](O)[C@H](C)/C=C(\C)[C@H]1O [A/C, C16-(S)-7-methylindolerapamycin]
dynamic range of ligand-induced signaling [1]: above 3 orders of magnitude
effect on wild-type NarX/NarL signaling ([2]; A/C, Fig. 3a conditions 2 and 3): did not affect
EC50 [3]: 10 nM

CNC[C@H](O)c1ccc(O)c(O)c1 [Epinephrine]
induction of the CMV promoter [4]: factor of two
effect on EF1α promoter [5]: not affected

CCC(NC(C)C)C(O)c1ccc(O)c2[nH]c(=O)ccc12 (stereo not drawn) [Procaterol]
effect on signaling via NarX/NarL system ([2]; procaterol, Fig. 4b conditions 2 and 3): did not affect
EC50 [6]: 5 nM
induction of the CMV promoter [4]: factor of two
effect on EF1α promoter [5]: not affected
